Series [1] is described as follows: Cmax in C57Bl6 mouse at 10 mg/kg, po administered as single dose measured up to 24 hrs ESI-LC/MS-MS analysis. It is filed as ADME, organism-based. The arrangement: dose 10 mg/kg, route oral. The settings on record: in vivo. The method in brief:
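Single dose of compound: 3 mg/kg i.v. in solution (75% water : 25% of 75% Glycoferol/25% Cremophor) or 10 mg/kg p.o. as wet-milled suspension (0.6% methylcellulose, 0.5% Tween 80 in water); male Wistar rats n=3 per route, female C57Bl6 mice n=24 per route. Plasma sampled 0.25–24 h (p.o.), 0.083–24 h (i.v.); heparinized plasma, acetonitrile precipitation, ESI-LC/MS-MS (LOQ 1 ng/mL rat, 5 ng/mL mouse); noncompartmental analysis, linear trapezoidal.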

In another series the target is T1, OATP1B3 (Homo sapiens, UniProt Q9NPD5).
T1 sequence (Q9NPD5 whole entry): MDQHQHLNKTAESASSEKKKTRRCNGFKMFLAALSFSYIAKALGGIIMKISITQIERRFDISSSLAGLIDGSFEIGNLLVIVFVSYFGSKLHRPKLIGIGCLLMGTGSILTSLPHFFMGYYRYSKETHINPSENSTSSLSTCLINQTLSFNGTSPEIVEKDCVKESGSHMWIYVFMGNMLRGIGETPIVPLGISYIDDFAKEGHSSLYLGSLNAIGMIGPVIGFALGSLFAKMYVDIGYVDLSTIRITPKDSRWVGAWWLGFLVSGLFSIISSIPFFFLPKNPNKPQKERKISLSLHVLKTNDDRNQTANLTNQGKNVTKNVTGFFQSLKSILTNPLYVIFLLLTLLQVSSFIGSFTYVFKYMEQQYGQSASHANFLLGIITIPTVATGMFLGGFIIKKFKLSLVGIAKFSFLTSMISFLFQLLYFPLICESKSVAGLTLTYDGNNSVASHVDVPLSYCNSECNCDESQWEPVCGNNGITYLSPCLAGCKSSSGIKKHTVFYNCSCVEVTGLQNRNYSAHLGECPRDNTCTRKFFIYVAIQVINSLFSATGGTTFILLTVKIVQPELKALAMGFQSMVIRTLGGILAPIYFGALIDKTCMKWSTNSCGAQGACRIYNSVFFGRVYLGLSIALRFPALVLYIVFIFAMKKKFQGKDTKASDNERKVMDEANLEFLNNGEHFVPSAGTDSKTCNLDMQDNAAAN
Kind of series: Substrate activity at human OATP1B3 expressed in HEK293 cells assessed as increase in compound uptake at 1 uM incubated up to 15 mins LC-MS/MS analysis relative to control relative to control. It is filed as ADME, cell-based. The settings on record: HEK293 cells expressing human OATP1B3, read-out: FC. The method in brief: (§1)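 HEK-TR cells overexpressing hOATP1B1 or hOATP1B3, run in parallel with control HEK-TR cells, seeded at 1 x 10⁵ cells/well one day before. Time-dependent uptake of 1 μM compound in HBSS at 37 °C, quadruplicates. Uptake stopped with ice-cold buffer, cells washed, lysed and quantified by LC-MS/MS. Uptake ratio calculated against the control cells.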

For a further series, the system named is Mus musculus. Kind of series: Suppression of blood glucose concentration in ob/ob C57Bl/6J mouse model of T2DM at 30 mg/kg, po dosed 1 hrs before test and treated with 60 mg/kg, po OATP/MRP2 inhibitor rifampicin 2.5 hrs prior to oral glucose-tolerance test. The series is classed as functional, organism-based. An outline of the steps:
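Male ob/ob mice aged 10–11 weeks, n=7, randomised on blood glucose and fasted overnight. Rifampicin 60 mg/kg p.o. 2.5 h before the oGTT, compound 30 mg/kg p.o. 1 h before, GLP1(9-36)NH2 i.p. 15 min before, each given as indicated. Glucose 2 g/kg orally. Tail-vein glucose by glucometer at 0, 15, 30, 60 and 90 min.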

Series [2] is described as follows: Lipophilicity, logD of the compound at pH 7.4 at 25 degC. It is filed as physicochemical. The settings on record: buffer.
For a further series, the target named is T2, OATP1B1 (Homo sapiens, UniProt Q9Y6L6).
T2 sequence (Q9Y6L6 whole entry): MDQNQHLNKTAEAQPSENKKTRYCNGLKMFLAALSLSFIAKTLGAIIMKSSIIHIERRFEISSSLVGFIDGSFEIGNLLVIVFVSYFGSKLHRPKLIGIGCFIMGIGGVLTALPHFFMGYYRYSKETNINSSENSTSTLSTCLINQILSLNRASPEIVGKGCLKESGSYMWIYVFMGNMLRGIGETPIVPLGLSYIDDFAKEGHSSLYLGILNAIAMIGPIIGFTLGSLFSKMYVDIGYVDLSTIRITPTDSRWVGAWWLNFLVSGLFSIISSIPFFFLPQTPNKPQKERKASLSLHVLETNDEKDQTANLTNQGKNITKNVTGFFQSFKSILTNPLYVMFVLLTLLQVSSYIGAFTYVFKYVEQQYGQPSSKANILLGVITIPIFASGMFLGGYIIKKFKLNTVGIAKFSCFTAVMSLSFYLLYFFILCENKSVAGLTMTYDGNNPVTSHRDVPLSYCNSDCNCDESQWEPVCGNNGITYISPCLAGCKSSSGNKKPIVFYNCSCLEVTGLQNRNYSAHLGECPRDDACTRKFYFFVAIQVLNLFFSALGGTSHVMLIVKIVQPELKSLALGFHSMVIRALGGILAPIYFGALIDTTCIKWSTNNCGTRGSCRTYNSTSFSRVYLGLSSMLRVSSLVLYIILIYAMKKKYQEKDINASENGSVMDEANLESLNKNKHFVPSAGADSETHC
Kind of series: Substrate activity at human OATP1B1 expressed in HEK293 cells assessed as increase in compound uptake at 1 uM incubated up to 15 mins LC-MS/MS analysis relative to control relative to control. The series is classed as ADME, cell-based. The settings on record: HEK293 cells expressing human OATP1B1, read-out: FC. The method in brief: as §1

Series [3] is described as follows: Efflux ratio in human Caco2/TC7 cells at pH 7.4 in presence of 0.5% BSA. The settings on record: Caco-2, pH 7.4. The series is classed as ADME, cell-based. The method in brief:
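Efflux in Caco-2/TC7 cells under isocratic conditions, pH 7.4 and 0.5% BSA in both compartments, compound 2 µM, with and without cyclosporine A as efflux inhibitor; LC-MS/MS analysis.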

The species entered for the next series is Rattus norvegicus. Briefly: Inhibition of glucose-stimulated insulin secretion in dispersed rat pancreatic islets at 10 uM incubated for 2 hrs by ELISA. It is filed as functional. An outline of the steps: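 Dispersed islets from male Sprague Dawley rats (collagenase digestion, Histopaque purification, Accutase dispersal, cultured up to 4 days). Pre-incubated 1 h in Krebs-Ringer with 5.6 mM glucose, then 2 h at 37 °C with 15 mM glucose, ±10 nM GLP1(9-36)NH2, ±compound 10 µM, DMSO vehicle; insulin by HTRF ELISA as % of total, n-fold vs control; N≥9.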

Series [4] can be described thus: Clearance in human hepatocytes assessed per million cells by LC-MS/MS analysis. It is filed as ADME, cell-based, Hepatocyte. An outline of the steps: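 Intrinsic clearance in primary human hepatocytes ([…] as printed) or mouse hepatocytes, compound 0.5–5 µM; quinidine or ketoconazole added to define CYP2D6/CYP3A4 contribution; LC-MS/MS analysis.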

The next series relates to Pancreatic islet. Briefly: Inhibition of glucose-stimulated insulin secretion in dispersed GLP-1(-/-) mouse pancreatic islets at 10 uM incubated for 2 hrs by ELISA. It is filed as functional, cell-based.

The source made the active and inactive calls. The rule behind the calls is not given here.

As to `CC(C)(C)OC(=O)n1c2c(c3ccccc31)C[C@H]1C(=O)N3C[C@@H](CC(=O)O)C[C@H]3[C@@H]2N1C(=O)CC1CCC(F)(F)CC1`, in series [1], the Cmax is 227 ng/mL. The uptake ratio at 0.25 h, 1 µM at OATP1B3 and at OATP1B1 was 6 to 22 in each case. Moreover, the result with Mus musculus was inactive. The compound further returned a logD in series [2] of 1.7. Further, the efflux ratio in series [3] is 247. Further, the inhibition result in the series filed under Rattus norvegicus is “inactive”. The compound further gave a CLH in series [4] of 0.184 mL/h/10^6 cells.

Turning to `CC(O)CCN1C[C@H]2c3c(c4ccccc4n3C(=O)OC(C)(C)C)C[C@@H](C1=O)N2C(=O)CC1CCC(F)(F)CC1` (some centres undefined), in the series with Pancreatic islet, the inhibition result was “Active”.

Values taken from ChEMBL document CHEMBL4354813, “Design, Synthesis, and Pharmacological Evaluation of Potent Positive Allosteric Modulators of the Glucagon-like Peptide-1 Receptor (GLP-1R)” (J Med Chem, 2020).
